Most compounds without a hit are left out; they make up all but 6.4% or so of the library.
Rev-RRE block: inhibitors of HIV-1 Rev-RRE RNA interaction; P05866; Rev peptide-RRE RNA binding, FRET; inhibition, % at 8 µM; hit rate 0.79% among 97,000;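 active means inhibition above the screen-wide mean plus 3 SD, cut at about 35% in these data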;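 further: 0% = median DMSO wells and 100% = median Neomycin B control wells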
Target sequence (P05866 whole entry, looked up): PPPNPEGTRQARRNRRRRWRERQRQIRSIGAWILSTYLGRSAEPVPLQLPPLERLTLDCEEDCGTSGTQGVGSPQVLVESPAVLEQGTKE
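Test system: Cy5-tagged RRE RNA duplex with fluorescein-tagged Rev peptide; Probe or stimulus: labelled Rev peptide; Schedule: 5 min preincubation and 15 min binding, 25 °C; Signal: FRET fluorescence readout; Evaluation: % inhibition from 671/540 nm acceptor-to-donor ratio, scaled between controls; Control set: DMSO and neomycin B.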
PostGolgi yeast: growth inhibition of a yeast mutant, post-Golgi transport screen; post-Golgi transport phenotypic cell assay; inhibition, % at 10 µM; hit rate 0.9% among 98,000;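 further: yeast cells grown in 1536-well plates; yeast grown about 18 h at 30C before absorbance read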
PLK1 PBD inh: blocks phosphopeptide binding to human Plk1 polo box domain. Plk1 PBD phosphopeptide binding, fluorescence polarization. hit rate 0.13% among 97,000. P53350. inhibition, %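 (tested at about 20 µM)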; in the data active means inhibition above about 34%, passing the limit was not always enough
EphB4 antag: EphB4-ephrin-B2 interaction antagonism | EphB4 LBD / TNYL-RAW-Alexa532 peptide, fluorescence polarization | AID 720 | inhibition, % at 7 µM | hit rate 0.15% among 97,000;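 active means inhibition above the screen-wide mean inhibition plus 3 SD, cut at about 15% in these data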;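 further: 0% = DMSO wells and 100% = excess unlabeled TNYL-RAW peptide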
PostGolgi ctrl: growth of the yeast control strain, post-Golgi counter-screen | efflux-deficient yeast background strain, growth absorbance A615, 16 h | inhibition, % at 10 µM | hit rate 5% among 98,000 | AID 738
PLK1 inh: inhibitors of human PLK1 kinase. inhibition, % at 10 µM. hit rate 0.53% among 97,000. P53350. recombinant PLK1 kinase, TR-FRET peptide phosphorylation. AID 619;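 active means inhibition of 50% or more in the single-concentration screen; inactive means inhibition below 50%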;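 further: 0% = DMSO max control and 100% = H-89 dihydrochloride min control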
Numbers without * were called inactive; x = no result given; [ ] = another dose, or the depositor's remark. Unless noted, no stated cut-off is given here; in the data, active means inhibition above about 30%; inactive means the rest.

SMILES	Rev-RRE block	PostGolgi yeast	PLK1 PBD inh	EphB4 antag	PostGolgi ctrl	PLK1 inh
CCn1c(CNc2ccc(C(=O)O)cc2)nc2ccccc21	4	39*	2	4	11	-10
Cc1nn(C(CC(=O)O)C(=O)O)c(C)c1Br (centres undefined)	4	x	-5	-1	x	-9
O=C1C(NS(=O)(=O)c2cccs2)=C(N2CCN(c3cccc(C(F)(F)F)c3)CC2)C(=O)c2ccccc21	8	-6	-21	2	13	-5
Cc1cc(C)c(C)c(S(=O)(=O)N2C(=S)NC(=O)C2CC(C)C)c1C (centres undefined)	2	1	-13	8	33*	-10
CCOC(=O)c1sc(N)c(C#N)c1COC(=O)CNC(=O)c1cc(OC)c(OC)c(OC)c1	53*	-1	-21	-2	20	-1
CCOC(=O)c1sc(N)c(C#N)c1CSc1nnc(C2CCCCC2)n1N	7	9	5	-7	5	-12
Cc1sc2ncnc(NCC(c3ccco3)N3CCCC3)c2c1C (centres undefined)	8	8	0	6	3	-12
c1ccc(-c2nnc3sc(-c4ccncc4)nn23)cc1	5	-4	6	-5	11	-10
CCOc1ccc(C2/C(=C(/O)c3ccc(F)cc3)C(=O)C(=O)N2CCCN(C)C)cc1 (centres undefined)	5	-6	-10	4	44*	-3
CCOC(=O)/C(C#N)=C1\C=CN(C)C(C)=N1	3	x	-1	-5	x	-10
Cc1cccc(OCc2nnc(SCC(=O)Nc3cc(C)on3)n2C)c1	x	-3	x	x	-3	x
COc1cccc2sc(Nc3nc(-c4ccccn4)cs3)nc12	5	98*	-9	7	87*	-4
COc1nc(-c2ccccc2)cc(-c2ccc(OC)c(OC)c2)n1	6	7	12	-5	38*	-16
CCOC(=O)C1CCN(C(=O)CSCc2nc(-c3ccc(OCC)cc3)oc2C)CC1	x	0	x	x	16	x
CCCCNC(=O)CS(=O)Cc1nc(-c2ccc(C)cc2)oc1C (centres undefined)	0	3	6	-7	-4	-14
COc1ccc(-n2cnnc2SCc2csc(-c3ccccc3)n2)cc1	x	-2	x	x	3	x
CCN(CC)S(=O)(=O)c1ccc(Oc2ccccc2)cc1	7	6	-2	-5	5	-11
CC(C)(C)c1cnnn1-c1ccc(NC(=O)c2ccc(Br)o2)cc1	-2	5	9	-2	44*	-10
O=C(Cn1[nH]c(=O)c2ccccc2c1=O)Nc1ccc(-c2nnc3n2CCCCC3)cc1	6	0	-22	5	-11	-5
COCCCN1C(=O)C(=O)/C(=C(/O)c2ccc(OC)cc2)C1c1cccc(OC)c1 (centres undefined)	0	5	16	3	35*	-17
COC(=O)c1ccccc1NC(=O)c1ccc(COc2ccccc2)o1	12	-12	-3	-5	36*	-6
COc1ccc(C2C(C#N)=C(N)SC(N)=C2C#N)cc1OC	110*[fluorescence artefact?]	1	-64	-3	3	-19
Cn1nc(C(=O)Nc2c(-c3ccccc3)nc3sccn23)c2ccccc2c1=O	-4	-24	-3	-3	-1	1
COc1ccc(N=Cc2sc(O)c3ccccc23)cc1	129*[fluorescence artefact?]	15	-113	-6	10	-15
Cc1cccc2cc(-c3nc4c(C)cccn4c3NCc3ccco3)c(=O)[nH]c12	5	44*	-17	-5	56*	-16
SMILES	Rev-RRE block	PostGolgi yeast	PLK1 PBD inh	EphB4 antag	PostGolgi ctrl	PLK1 inh
CC(C)(C)S(=O)(=O)c1cnc2c(-c3ccc(Cl)cc3)cnn2c1N	10	4	9	12	34*	-14
Nc1c(N2CCOCC2)cc(Cl)c2nonc12	-1	4	-11	-4	7	-10
CCOc1cccc(Oc2ccc(C(F)(F)F)cn2)c1	3	2	-2	1	34*	-11
CC(=O)N1CCN(c2ccccc2NC(=O)COc2ccc(Cl)cc2Cl)CC1	5	0	-2	4	50*	-11
COc1ccc(Cl)cc1N(CC(=O)Nc1ccccc1SC)S(C)(=O)=O	11	-10	-17	6	13	-12
COc1ccc2nc(NCCCNC(=O)c3cc(OC)c(OC)c(OC)c3)c(C#N)cc2c1	10	34*	-3	-6	3	0
Cc1cc(C(=O)N2CCN(Cc3ccc4c(c3)OCO4)CC2)cs1	x	-5	x	x	-1	x
